The source of these data is ChEMBL document CHEMBL4396880, “Development of Small-Molecules Targeting Receptor Activator of Nuclear Factor-κB Ligand (RANKL)-Receptor Activator of Nuclear Factor-κB (RANK) Protein-Protein Interaction by Structure-Based Virtual Screening and Hit Optimization” (J Med Chem, 2019).

Each structure is given as a SMILES string. Calls of active or inactive are those of the source. The rule behind the calls is not given here.

One series deals with BMDM. The experiment in a line: Cytotoxicity against M-CSF-stimulated C57/BL6 mouse bone marrow macrophages assessed as reduction in cell viability up to 10 uM measured after 2 days by MTT assay. The format is cell-based. To be noted: 48 h. Background: Tetrazolium assays rely on reduction of a dye to a coloured formazan, in cell work by metabolically active cells.
Series [1] addresses T1, Tumor necrosis factor ligand superfamily member 11/11A (Mus musculus, UniProt O35235+O35305).
T1 sequence (O35235 whole entry): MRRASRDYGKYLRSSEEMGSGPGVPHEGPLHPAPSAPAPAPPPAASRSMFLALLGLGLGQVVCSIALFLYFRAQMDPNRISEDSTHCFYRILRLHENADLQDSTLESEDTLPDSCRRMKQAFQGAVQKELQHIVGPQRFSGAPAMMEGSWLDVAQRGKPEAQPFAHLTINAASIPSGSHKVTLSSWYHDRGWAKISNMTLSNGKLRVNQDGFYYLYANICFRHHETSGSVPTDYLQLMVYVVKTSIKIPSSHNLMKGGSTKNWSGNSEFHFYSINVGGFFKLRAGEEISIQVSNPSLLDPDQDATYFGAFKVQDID
T1 sequence (O35305 whole entry): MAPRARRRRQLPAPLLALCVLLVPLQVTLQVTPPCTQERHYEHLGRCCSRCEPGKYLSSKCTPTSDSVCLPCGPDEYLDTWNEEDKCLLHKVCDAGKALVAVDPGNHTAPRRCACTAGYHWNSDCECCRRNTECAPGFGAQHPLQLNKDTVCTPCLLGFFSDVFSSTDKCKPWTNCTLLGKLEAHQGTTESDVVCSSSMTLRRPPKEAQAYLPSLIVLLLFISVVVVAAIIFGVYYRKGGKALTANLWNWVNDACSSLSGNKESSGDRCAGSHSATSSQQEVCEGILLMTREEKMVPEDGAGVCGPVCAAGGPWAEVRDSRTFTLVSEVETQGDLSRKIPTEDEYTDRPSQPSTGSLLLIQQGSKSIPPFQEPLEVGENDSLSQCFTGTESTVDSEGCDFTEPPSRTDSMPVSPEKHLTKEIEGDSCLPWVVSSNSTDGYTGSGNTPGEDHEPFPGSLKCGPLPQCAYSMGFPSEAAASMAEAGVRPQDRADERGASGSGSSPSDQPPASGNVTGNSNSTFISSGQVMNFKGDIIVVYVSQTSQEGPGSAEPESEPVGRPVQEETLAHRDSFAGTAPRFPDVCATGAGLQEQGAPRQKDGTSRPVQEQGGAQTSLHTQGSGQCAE
The experiment in a line: (§1) Inhibition of RANKL-RANK protein-protein interaction in C57/BL6 mouse bone marrow macrophage assessed as suppression of M-CSF/mRANKL-induced osteoclast differentiation by measuring decrease in multinucleated TRAP+ cells supplemented with fresh medium containing compounds every 2 days for 5 to 6 days by TRAP staining-based microscopic analysis. The format is cell-based. In outline: (§2)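 Bone marrow macrophages were exposed to the test compound at the indicated concentrations for 5 days under M-CSF/RANKL stimulation. TRAP-positive multinucleated cells were then counted as the measure of osteoclast formation.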

Series [2] concerns the target T2, Tumor necrosis factor ligand superfamily member 11/11A (Mus musculus) (UniProt O35235+O35305). The series is described as §1. The series is classed as cell-based. A digest of the protocol:
as §2

In series [3] the target is T2, Tumor necrosis factor ligand superfamily member 11/11A (Mus musculus). In words: Inhibition of RANKL-RANK protein-protein interaction in C57/BL6 mouse bone marrow macrophage assessed as suppression of M-CSF/mRANKL-induced osteoclastogenesis by measuring reduction in TRAP activity at 5 uM measured after 3 days by colorimetric assay relative to control. A digest of the protocol:
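BMMs were incubated with the test compound at 5 μM, together with RANKL (50 ng/mL) and M-CSF (20 ng/mL), for 3 days. Osteoclastogenesis was then read out as tartrate-resistant acid phosphatase (TRAP) activity.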

The target is the same in series [4]. The experiment in a line: Inhibition of RANKL-RANK protein-protein interaction in C57/BL6 mouse bone marrow macrophage assessed as suppression of M-CSF/mRANKL-induced osteoclast differentiation by measuring decrease in multinucleated TRAP+ cells at 5 uM supplemented with fresh medium containing compounds every 2 days for 5 to 6 days by TRAP staining-based microscopic analysis relative to control. The series is classed as cell-based. A digest of the protocol: as §2

Series [5] has the same target. In words: Inhibition of RANKL-RANK protein-protein interaction in C57/BL6 mouse bone marrow macrophage assessed as suppression of M-CSF/mRANKL-induced osteoclastogenesis by measuring reduction in cathepsin K mRNA level measured after 3 days by Trizol-reagent-based qRT-PCR analysis. A digest of the protocol: (§3)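 BMMs were treated with graded compound concentrations during RANKL-driven osteoclastogenesis. On day 3 of culture, NFATc1, TRAP and cathepsin K transcripts were quantified by real-time PCR.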
In general terms: Quantitative PCR measures a nucleic acid by following its amplification.

For series [6] the target is unchanged. The experiment in a line: Inhibition of RANKL-RANK protein-protein interaction in C57/BL6 mouse bone marrow macrophage assessed as suppression of M-CSF/mRANKL-induced osteoclast differentiation by measuring decrease in multinucleated TRAP+ cells at 10 uM supplemented with fresh medium containing compounds every 2 days for 5 to 6 days by TRAP staining-based microscopic analysis relative to control. The series is classed as cell-based. A digest of the protocol:
as §2

The target of series [7] is T3, Tumor necrosis factor ligand superfamily member 11 (Homo sapiens) (UniProt O14788).
T3 sequence (whole entry): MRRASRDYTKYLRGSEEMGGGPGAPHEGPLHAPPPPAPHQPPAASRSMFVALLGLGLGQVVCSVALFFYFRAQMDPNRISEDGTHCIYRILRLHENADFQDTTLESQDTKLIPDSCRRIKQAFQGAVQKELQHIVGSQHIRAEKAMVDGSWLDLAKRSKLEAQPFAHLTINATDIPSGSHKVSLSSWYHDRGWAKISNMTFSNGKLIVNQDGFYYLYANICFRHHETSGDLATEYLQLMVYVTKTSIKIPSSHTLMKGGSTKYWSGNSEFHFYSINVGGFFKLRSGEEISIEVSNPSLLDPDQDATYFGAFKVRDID
The experiment in a line: (§4) Inhibition of RANK binding to human RANKL measured after 1 h by surface plasmon resonance analysis. Background: Surface plasmon resonance follows binding to a sensor surface in real time, without labels.

Series [8] deals with T4, Tumor necrosis factor ligand superfamily member 11 (Homo sapiens, UniProt O14788).
T4 sequence (O14788 whole entry): T3 sequence (whole entry)
The description is as §4.

Series [9] has as its target T2, Tumor necrosis factor ligand superfamily member 11/11A (Mus musculus). In words: Inhibition of RANKL-RANK protein-protein interaction in C57/BL6 mouse bone marrow macrophage assessed as suppression of M-CSF/mRANKL-induced osteoclastogenesis by measuring reduction in TRAP mRNA level measured after 3 days by Trizol-reagent-based qRT-PCR analysis. In outline:
as §3

Series [10] shares this target. In words: Inhibition of RANKL-RANK protein-protein interaction in C57/BL6 mouse bone marrow macrophage assessed as suppression of M-CSF/mRANKL-induced osteoclastogenesis by measuring reduction in NFATc1 mRNA level measured after 3 days by Trizol-reagent-based qRT-PCR analysis. In outline:
as §3

Series [11] deals with T4, Tumor necrosis factor ligand superfamily member 11. In words: Binding affinity to human RANKL by surface plasmon resonance analysis.
The target of series [12] is T2, Tumor necrosis factor ligand superfamily member 11/11A (Mus musculus). In words: Inhibition of RANKL-RANK protein-protein interaction in C57/BL6 mouse bone marrow macrophage assessed as suppression of M-CSF/mRANKL-induced osteoclast differentiation by measuring decrease in multinucleated TRAP+ cells at 5 uM supplemented with fresh medium containing compounds every 2 days for 5 to 6 days by TRAP staining-based microscopic analysis. The format is cell-based. In outline:
as §2

The target is the same in series [13]. The experiment in a line: Inhibition of RANKL-RANK protein-protein interaction in C57/BL6 mouse bone marrow macrophage assessed as suppression of M-CSF/mRANKL-induced osteoclastogenesis by measuring reduction in NFATc1 mRNA level at 2.5 uM measured after 3 days by Trizol-reagent-based qRT-PCR analysis. A digest of the protocol: as §3
The target in the next series is Tumor necrosis factor (Homo sapiens, UniProt P01375). The experiment in a line: Binding affinity to human TNFalpha by surface plasmon resonance analysis.
The target in series [14] is T2, Tumor necrosis factor ligand superfamily member 11/11A (Mus musculus). The experiment in a line: Inhibition of RANKL-RANK protein-protein interaction in C57/BL6 mouse bone marrow macrophage assessed as suppression of M-CSF/mRANKL-induced osteoclastogenesis by measuring reduction in TRAP mRNA level at 2.5 uM measured after 3 days by Trizol-reagent-based qRT-PCR analysis. In outline:
as §3

Series [15] shares this target. In words: Inhibition of RANKL-RANK protein-protein interaction in C57/BL6 mouse bone marrow macrophage assessed as suppression of M-CSF/mRANKL-induced osteoclastogenesis by measuring reduction in c-fos expression measured after 3 days by Western blot analysis.
For series [16] the target is unchanged. In words: Inhibition of RANKL-RANK protein-protein interaction in C57/BL6 mouse bone marrow macrophage assessed as suppression of M-CSF/mRANKL-induced bone resorption at 1 to 5 uM measured after 2 days by toluidine blue staining-based confocal microscopic analysis.
Series [17] shares this target. In words: Inhibition of RANKL-RANK protein-protein interaction in C57/BL6 mouse bone marrow macrophage assessed as suppression of M-CSF/mRANKL-induced osteoclastogenesis by measuring reduction in cathepsin K mRNA level at 2.5 uM measured after 3 days by Trizol-reagent-based qRT-PCR analysis. In outline:
as §3

Series [18] has the same target. In words: Inhibition of RANKL-RANK protein-protein interaction in C57/BL6 mouse bone marrow macrophage assessed as suppression of M-CSF/mRANKL-induced osteoclastogenesis by measuring reduction in NFATc1 expression measured after 3 days by Western blot analysis.
Series [19] is described as follows: Cytotoxicity against M-CSF-stimulated C57/BL6 mouse bone marrow macrophages assessed as cell viability at 10 uM measured after 2 days by MTT assay (reference value: 100%). The format is cell-based. To be noted: M-CSF-stimulated bone marrow macrophages (BMDM), read-out: Activity.
The target of series [20] is T2, Tumor necrosis factor ligand superfamily member 11/11A (Mus musculus). The experiment in a line: Inhibition of RANKL-RANK protein-protein interaction in C57/BL6 mouse bone marrow macrophage assessed as suppression of M-CSF/mRANKL-induced osteoclast differentiation by measuring decrease in nuclei number of F-actin ring formation at 5 uM supplemented with fresh medium containing compounds every 2 days for 5 to 6 days by rhodamine phalloidin/DAPI staining-based microscopic analysis. The series is classed as protein assay.

For series [21] the target is unchanged. The experiment in a line: Inhibition of RANKL-RANK protein-protein interaction in C57/BL6 mouse bone marrow macrophage assessed as suppression of M-CSF/mRANKL-induced osteoclast differentiation by measuring decrease in nuclei size of F-actin ring formation at 5 uM supplemented with fresh medium containing compounds every 2 days for 5 to 6 days by rhodamine phalloidin/DAPI staining-based microscopic analysis. The series is classed as protein assay.

In general, IC50 refers to the concentration needed to halve the response being measured. Broadly, the inhibition is the share of the control response that was lost under treatment. One may read the Kd as a measure of binding affinity in units of concentration. Read a low Kd as tighter binding.

Sequence of Tumor necrosis factor (P01375 whole entry): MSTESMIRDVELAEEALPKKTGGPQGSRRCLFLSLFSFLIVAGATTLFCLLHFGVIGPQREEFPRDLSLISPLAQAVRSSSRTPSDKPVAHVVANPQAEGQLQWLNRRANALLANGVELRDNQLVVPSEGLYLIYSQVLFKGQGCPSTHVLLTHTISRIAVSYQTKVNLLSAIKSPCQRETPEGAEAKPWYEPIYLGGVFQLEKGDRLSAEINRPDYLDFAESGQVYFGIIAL

Consider `Cc1cccc(C)c1NC(=O)C(Cc1c[nH]c2ccccc12)NC(=O)OCc1ccccc1` (racemic), for which the Activity result with BMDM was “Non-Toxic”. The IC50 came out at 6.6 µM in [1] and 26.2 µM in series [8]. Besides, the inhibition result in series [2] is “Dose-dependent effect”; in series [3], 54.9 to 68.4%; in series [4], 50%; in [5] it was “Dose-dependent effect”; in [6], 93.3%; in [7], “Dose-dependent effect”. Further, the inhibition entry in series [9] and in [10] was “Dose-dependent effect” in each case. Moreover, in series [11], binding was characterised by a dissociation constant (Kd) of 9.8 µM.
Consider `Cc1cccc(C)c1NC(=O)C(Cc1c[nH]c2ccccc12)NCCCc1ccccc1` (racemic), for which the inhibition in [12] is 100%; in series [2], “Dose-dependent effect”; in [3], 92.9%; in series [15], “Dose-dependent effect”; in series [18], “Dose-dependent effect”; in [20], “Dose-dependent effect”. Besides, the inhibition result in [21] was “Dose-dependent effect”. For the same compound, the inhibition entry in series [13], in [14], in [16] and in series [17] was “Active” throughout. The Kd is 93.6 µM on Tumor necrosis factor and 0.614 µM in [11]. Further, the viability at 48 h, 10 µM in series [19] was determined as 110%.
